Source: publication PMC4980657 (Journal of medicinal chemistry, 2015)
Read-outs that look alike come from different tables or passages of the source.

Experiments:
[1] = target: PCP binding site of the NMDA receptor; settings: rat brain membranes, cited from earlier work; for Ki: read-out: [3H]TCP Ki; for inhibition (%) of [3H]TCP binding: test ligand at 1.0 μM
[2] = target: PCP binding site of the NMDA receptor; settings: read-out: Ki vs [3H]1; cited from earlier work
[3] = target: PCP binding site of the NMDA receptor; settings: mean from two experiments, rat brain membranes; for inhibition (%) of [3H]TCP binding: test ligand at 1.0 μM
Method in brief: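 Outsourced to a contract lab using rat brain membrane suspensions and [3H]TCP as radioligand. Test ligands were first screened at 1 μM for percent inhibition of [3H]TCP binding. […] Values are the mean of two experiments.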

Compound	Ki [1] [nM]	inhibition (%) of [3H]TCP binding [1] [%]	Ki [2] [nM]	Ki ([3]; read-out: [3H]TCP Ki) [nM]	inhibition (%) of [3H]TCP binding [3] [%]
CN(C(N)=Nc1cccc2ccccc12)c1cccc(I)c1 [compound 3, reference compound]	31.9	106	–	–	–
CN(C(=N)Nc1cccc2ccccc12)c1cccc(C(F)(F)F)c1 [compound 7, 1-Methyl-3-(naphthalen-1-yl)-1-(3-(trifluoromethyl)phenyl)guanidine]	18.3	107	2.68	–	–
CN(C(=N)Nc1cccc2ccccc12)c1cc(C(F)(F)F)ccc1F [compound 13, 1-(6-fluoro-3-(trifluoromethyl)phenyl)-1-methyl-3-(naphthalen-1-yl)guanidine]	–	–	–	13	91.0
CN(C(=N)Nc1cc(SCF)ccc1Cl)c1cccc(C(F)(F)F)c1 [compound 46, 3-(2-Chloro-5-(fluoromethylthio)phenyl)-1-methyl-1-(3-(trifluoromethyl)phenyl)guanidine]	–	–	–	–	57.5
